The values below come from ChEMBL document CHEMBL1139444, “Oxazolidinone: search for highly potent antibacterial” (2004).

Molecules are shown by their SMILES. Converted amounts (≈) assume the structure as drawn.

Holding throughout (assay type): functional
Experiment [1] concerns Staphylococcus aureus. In words: Minimum inhibitory concentration against Staphylococcus aureus ATCC 29213. Summed up:
(§1)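 Microbroth dilution MIC determination, with results expressed in μg/mL. Where run in triplicate, the highest MIC of the three replicates is the value reported.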

The test system of experiment [2] is Enterococcus faecalis. The experiment can be described thus: Minimum inhibitory concentration against Enterococcus faecalis ATCC 14506. Summed up: as §1
The subject of a further experiment is Klebsiella pneumoniae. The experiment can be described thus: Minimum inhibitory concentration against Klebsiella pneumoniae ATCC 10031. The method, boiled down: as §1
A further experiment deals with Bacillus cereus. The experiment can be described thus: Minimum inhibitory concentration against Bacillus cereus MTCC 430. Summed up:
as §1

The test system of experiment [3] is Enterococcus faecalis. The experiment can be described thus: Minimum inhibitory concentration against Enterococcus faecalis MTCC 439. The method, boiled down:
as §1

In experiment [4] the test system is Staphylococcus aureus. In words: Minimum inhibitory concentration against Staphylococcus aureus MTCC 96. The method, boiled down: as §1
The next experiment concerns Streptococcus pyogenes. In words: Minimum inhibitory concentration against Streptococcus pyogenes MTCC 442. The method, boiled down: as §1
Another experiment has as its system Bacillus pumilus. The experiment can be described thus: Minimum inhibitory concentration against Bacillus pumilus MTCC 1607. Summed up: as §1
Experiment [5] has as its system Staphylococcus aureus. The experiment can be described thus: Minimum inhibitory concentration against Staphylococcus aureus ATCC 25923. The method, boiled down: as §1
For experiment [6], the system named is Staphylococcus epidermidis. In words: Minimum inhibitory concentration against Staphylococcus epidermidis MTCC 155. Summed up: as §1
In experiment [7] the test system is Staphylococcus aureus. The experiment can be described thus: Minimum inhibitory concentration against Staphylococcus aureus ATCC 14154. The method, boiled down:
as §1

Regarding `NC(=S)NC[C@H]1CN(c2ccc(N3CCN(C(=O)/C=C/c4ccccc4)CC3)c(F)c2)C(=O)O1`, the MIC (in general, the lowest concentration that inhibits growth of the organism) against Staphylococcus aureus [1] worked out at 1 µg/mL (≈ 2.07 µM); against Enterococcus faecalis [2], 0.5 µg/mL (≈ 1.03 µM); in the experiment on Klebsiella pneumoniae, 8 µg/mL (≈ 16.5 µM); against Bacillus cereus it was 0.25 µg/mL (≈ 0.517 µM); against Enterococcus faecalis [3], 0.5 µg/mL (≈ 1.03 µM); in the experiment with Staphylococcus aureus [4], 1 µg/mL (≈ 2.07 µM). In addition, the MIC in the experiment on Streptococcus pyogenes is 0.25 µg/mL (≈ 0.517 µM); in the experiment with Bacillus pumilus, 1 µg/mL (≈ 2.07 µM); with Staphylococcus aureus [5] it was 2 µg/mL (≈ 4.14 µM); in [6], 1 µg/mL (≈ 2.07 µM); with Staphylococcus aureus [7], 2 µg/mL (≈ 4.14 µM).
